Data from PMC6874763 (Cell chemical biology, 2019).

Experiments:
eIF4A1 = eIF4A1 (Homo sapiens, UniProt P60842); assay: Fluorescence polarization; format: binding; conditions: for rank in screen for enhancing eIF4A1:poly r(AG)8 RNA binding: 10 µM rocaglate, >200 rocaglates of BU-CMD collection
NIH/3T3 cells = assay: Sulforhodamine B; format: cell-based; conditions: read-out: IC50 cytotoxicity against NIH/3T3 cells; 4 day compound exposure
eIF4A2 = eIF4A2 (Homo sapiens, UniProt Q14240); assay: Fluorescence polarization; format: binding; conditions: 10 µM CR-1–31-B, 10 nM FAM poly r(AG)8, 30 min RT
Chain of eIF4A2 (Q14240 whole entry, species assumed): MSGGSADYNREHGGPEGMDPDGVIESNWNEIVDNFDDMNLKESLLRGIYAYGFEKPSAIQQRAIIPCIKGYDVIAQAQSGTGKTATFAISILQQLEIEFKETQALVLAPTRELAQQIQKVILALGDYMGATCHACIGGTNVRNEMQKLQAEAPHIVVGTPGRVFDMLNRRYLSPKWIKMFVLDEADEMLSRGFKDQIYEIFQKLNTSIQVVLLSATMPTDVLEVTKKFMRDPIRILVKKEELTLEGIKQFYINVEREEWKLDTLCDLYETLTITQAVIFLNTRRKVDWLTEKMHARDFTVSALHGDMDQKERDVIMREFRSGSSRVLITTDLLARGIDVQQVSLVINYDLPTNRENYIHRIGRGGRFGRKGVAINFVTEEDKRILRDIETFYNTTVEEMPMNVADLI
Procedure, shortened: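 His6-eIF4A2 expressed in E. coli BL21(DE3), purified by Ni-NTA then Q-Sepharose. Varied eIF4A2 concentrations mixed with 10 nM FAM-poly r(AG)8, plus DMSO vehicle or test compound. Equilibrated 30 min at RT, then polarization read. Change in FP expressed relative to DMSO control; n = 3 ± SEM.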

liver polysomes = assay: Liver polysome profiling after intraperitoneal delivery; format: in vivo, mice; conditions: 3 h after intraperitoneal injection; 0.5 mg/kg CMLD012612, 0.2 mg/kg CR-1–31-B
[1] = system: 80S ribosome assembly on (AG)10-FF/HCV/Ren mRNA; assay: Ribosome binding; format: biochemical, rabbit; conditions: 500 nM compound, 100 nM eIF4A1, RRL, 600 µM cycloheximide
Procedure, shortened: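 32P-labeled (AG)10-FF/HCV/Ren mRNA preincubated with 100 nM eIF4A1 and 500 nM compound for 10 min at RT. Then added to rabbit reticulocyte lysate with 600 µM cycloheximide and incubated 10 min at 30 °C. Lysate sedimented on 10–30% glycerol gradients (SW40, 39,000 rpm, 3.5 h, 4 °C). Fractions collected and radioactivity measured by scintillation counting.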

myr-Akt/Eµ-Myc lymphomas = assay: Lymphoma chemosensitization study; format: in vivo, mice; conditions: CMLD012612 0.2 mg/kg IP daily for 5 days + doxorubicin 10 mg/kg on day 2
HEK293 cells = assay: [35S]-methionine labeling; format: cell-based; conditions: 1 h compound exposure; compared with CR-1–31-B and CMLD012073
[2] = system: cap-dependent translation (FF); assay: In vitro translation assay in Krebs-2 extracts; format: biochemical; conditions: Krebs-2 extracts programmed with mRNA
Procedure, shortened: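 Reporter mRNA added at 10 ng/µL final. Incubated with or without compound 60 min at 30 °C; firefly luciferase read. IC50 from 3–5 independent experiments (6 concentration points), nonlinear regression fit.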

Chain of eIF4A1 (P60842 whole entry, species assumed): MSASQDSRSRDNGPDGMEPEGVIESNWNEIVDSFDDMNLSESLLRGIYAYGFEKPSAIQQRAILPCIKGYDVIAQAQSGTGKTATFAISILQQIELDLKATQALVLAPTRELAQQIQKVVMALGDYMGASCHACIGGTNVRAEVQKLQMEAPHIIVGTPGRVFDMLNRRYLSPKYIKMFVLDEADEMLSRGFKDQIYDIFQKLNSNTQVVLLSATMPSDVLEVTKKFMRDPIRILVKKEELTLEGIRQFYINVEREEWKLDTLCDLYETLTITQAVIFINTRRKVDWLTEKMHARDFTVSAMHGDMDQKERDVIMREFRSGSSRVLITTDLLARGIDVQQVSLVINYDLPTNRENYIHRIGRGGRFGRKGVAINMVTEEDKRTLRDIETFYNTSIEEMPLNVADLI

SMILES | rank in screen for enhancing eIF4A1:poly r(AG)8 RNA binding (eIF4A1) | IC50 (NIH/3T3 cells) | suppression of liver polysomes (liver polysomes) | assembly of the 80S ribosome on the mRNA [1] | further results
CONC(=O)[C@H]1[C@@H](O)[C@@]2(O)c3c(OC)cc(OC)cc3O[C@@]2(c2ccc(Br)cc2)[C@@H]1c1ccccc1 [SDS-1–0-21] | ranked highly | – | – | – | –
COc1ccc([C@@]23Oc4cc(OC)cc(OC)c4[C@@]24NC(C)=NC4=C(C=O)[C@H]3c2ccccc2)cc1 [CMLD012607] | – | 454 nM | – | – | –
CONC(=O)[C@H]1[C@@H](O)[C@@]2(O)c3c(OC)cc(OC)cc3O[C@@]2(c2ccc(OC)cc2)[C@@H]1c1ccccc1 [CR-1–31-B] | ranked highly | ~8.5 nM | effectively suppressed liver polysomes | inhibited assembly of the 80S ribosome | binding activity of eIF4A2 to poly r(AG)8 (eIF4A2): enhanced; stimulation of eIF4A1 binding to poly rA(GAA)5 (eIF4A1; 500 nM eIF4A1, 30 min, change in FP vs vehicle): preferentially stimulated; binding activity of eIF4A1 to poly r(AG)8 (eIF4A1; 10 µM CR-1–31-B, 10 nM FAM poly r(AG)8, 30 min RT): enhanced
COC(=O)[C@@H]1[C@@H](c2ccccc2)[C@]2(c3ccc(OC)cc3)Oc3cc(OC)cc(OC)c3[C@@]23N=C(C2CC2)N[C@@]13O [CMLD012072] | Among the most potent | – | – | – | –
COc1ccc([C@@]23Oc4cc(OC)cc(OC)c4[C@@]24N=C(C)N[C@@]4(O)[C@H](C(=O)N(C)OC)[C@H]3c2ccccc2)cc1 [CMLD012612] | – | ~2 nM | effectively suppressed liver polysomes | – | duration of complete tumor loss (tumor-free survival) (myr-Akt/Eµ-Myc lymphomas): 15 to 16 days; synergy with doxorubicin (myr-Akt/Eµ-Myc lymphomas): effectively synergized; inhibition of cellular translation (35S-methionine incorporation) (HEK293 cells): surpasses those of our previous lead compounds; cytotoxicity in eIF4A1^em1JP cells versus NIH/3T3 (eIF4A1^em1JP cells): significantly blunted; resistance of eIF4A^em1jp cells relative to parental NIH/3T3 cells (eIF4A1^em1JP cells; 4 day compound exposure): at least 10 fold
COC(=O)[C@@H]1[C@@H](c2ccccc2)[C@]2(c3ccc(OC)cc3)Oc3cc(OC)cc(OC)c3[C@@]23N=C(C)N[C@@]13O [CMLD012073] | Among the most potent | 10 nM | – | inhibited assembly of the 80S ribosome | potency at inhibiting cap-dependent translation (FF) relative to CR-1–31-B [2]: ~ 3 fold
